Measured values of several laboratories.
Lines come from different studies, so protocols differ.
Observed: cell growth or viability

CCCCC(=O)Nc1ccc(-c2ccc3ncn(CCC)c(=O)c3c2)cn1  IC50 (HCC827; CCK-8; 72 h): 0.037 µM
OCc1ccc(-c2nn(Cc3cccnc3)c3ccccc23)o1  IC50 (HuCCT-1; ATP luminescence): > 46 µM
CCCCC(=O)Nc1ccc(-c2ccc3ncn(CCC)c(=O)c3c2)c(F)n1  IC50 (HCC827; CCK-8; 72 h): 0.82 µM
O=C1CSC(=Nc2cc(C(F)(F)F)ccc2-c2nnc(N3C(=O)CSC3=Nc3ccc([N+](=O)[O-])cc3)s2)N1c1ccc([N+](=O)[O-])cc1  IC50 (WI-38; MTT): 77.3 µM
CC(C)[C@@H]1NC(=O)/C(=C/c2cnc[nH]2)NC1=O  IC50 (ASPC1; SRB): > 15 µM
O=C(Nc1ccc(-c2ccc3ncn(Cc4ccc5c(c4)OCO5)c(=O)c3c2)cn1)c1ccccc1  IC50 (HCC827; CCK-8; 72 h): 8.81 µM
COc1ccc(N=Nc2c(N)nn3c(-c4ccc(C)cc4)cc(-c4ccc(OCc5ccccc5)cc4)nc23)cc1  IC50 (WI-38; MTT; 48 h): 47 µM
O=P1(c2ccccc2)CCCCC1  IC50 (HaCaT; MTT; 72 h): > 100 µM
COc1cccc(N=C2SCC(=O)N2c2nnc(-c3ccc(C(F)(F)F)cc3N=C3SCC(=O)N3c3cccc(OC)c3)s2)c1  IC50 (WI-38; MTT): 82.1 µM
COc1ncccc1Cn1nc(-c2ccc(CO)o2)c2ccccc21  IC50 (HuCCT-1; ATP luminescence): > 46 µM
Cc1cccc(NC(=O)Nc2ccc(-c3ccc4ncn(Cc5ccccc5)c(=O)c4c3)cn2)c1  IC50 (HCC827; CCK-8; 72 h): 7.31 µM
CNC(=O)c1ccccc1Nc1cc(Nc2ccc(N3CCOCC3)cc2OC)ncc1C(F)(F)F  IC50 (ASPC1; MTT; 48 h): 3.19 µM
Cc1nc(Nc2ncc(C(=O)Nc3c(C)cccc3Cl)s2)cc(N2CC[C@H](O)C2)n1  IC50 (KARPAS-299; ATP luminescence; 72 h): > 10 µM
O=C1CS/C(=N\c2ccc(F)cc2O)N1c1nnc(-c2ccc(C(F)(F)F)cc2/N=C2\SCC(=O)N2c2ccc(F)cc2O)s1  IC50 (WI-38; MTT): 20.5 µM
COc1cc(Cn2nc(-c3ccc(CO)o3)c3ccccc32)ccn1  IC50 (HuCCT-1; ATP luminescence): > 46 µM
CCCn1cnc2ccc(-c3ccc(NC(=O)CNC(C)C)nc3)cc2c1=O  IC50 (HCC827; CCK-8; 72 h): > 10 µM
CC(C)=CCc1ncc(/C=C2\NC(=O)[C@H](C(C)C)NC2=O)[nH]1  IC50 (ASPC1; SRB): > 15 µM
CCCCn1cnc2ccc(-c3ccc(NC(=O)C4CCC4)nc3)cc2c1=O  IC50 (HCC827; CCK-8; 72 h): 6.31 µM
COc1cccc(Cn2nc(-c3ccc(CO)o3)c3ccccc32)c1  IC50 (HuCCT-1; ATP luminescence): > 46 µM
